Assay results: publication PMC5338879 (Journal of Hypertension, 2016)
“Also recorded” adds a separate entry of the source.

Tests used:
[1] = system: premenopausal women with female sexual dysfunction; experiment: Treatment-emergent adverse events, 12-week double-blind treatment; type: in vivo, human; settings: all bremelanotide dosages; no marked dosage dependence
Procedure, shortened: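 Adverse events were queried at every clinic visit after screening. Physical examination, vital signs, 12-lead ECG and clinical laboratory tests were also performed. Events were tabulated in all participants given at least one double-blind dose.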

[2] = high sc doses, men with erectile dysfunction; cited from earlier work
[3] = system: premenopausal women with female sexual dysfunction; experiment: Protocol-directed blood pressure-related withdrawals after randomization; type: in vivo, human
Procedure, shortened: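 Ambulatory BP records were screened manually and programmatically for SBP ≥150 mmHg, DBP ≥95 mmHg, SBP rise ≥30 mmHg or DBP rise ≥15 mmHg. Flagged reports went to safety staff, including a hypertension expert blinded to treatment, who also reviewed activities, HR and other medications. Participants meeting the prespecified criteria (absolute level, change from baseline, duration) were withdrawn.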

[4] = intranasal administration; cited from earlier work
[5] = Plasma pharmacokinetics after in-clinic subcutaneous doses; type: in vivo, human; settings: for Cmax, mean: plasma, LC-MS/MS
Procedure, shortened: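 Blood was sampled predose and at 0.5, 1.0 and 2.0 h postdose at both double-blind in-clinic sc dosing visits (0.75, 1.25 or 1.75 mg). Plasma was assayed by validated LC-MS/MS. Noncompartmental analysis gave Cmax, Tmax, […] and AUC(0–2). For each dose level and visit, mean Cmax, range and coefficient of variation were reported.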

[6] = system: premenopausal women with female sexual dysfunction; experiment: Ambulatory BP and heart rate monitoring after in-clinic subcutaneous doses; type: in vivo, human; settings: for Increase in ambulatory SBP relative to placebo (abstract): second of two doses, 0 to 4-h postdose interval
Procedure, shortened: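 Premenopausal women aged ≥21 years were randomized 1:1:1:1 to placebo or 0.75, 1.25 or 1.75 mg sc (anterior thigh or abdomen). The ambulatory monitor was fitted before each in-clinic dose and recorded at 15-min intervals. Baseline was the single-blind in-clinic placebo dose, and changes were placebo-subtracted over 0–4, >4–8, >8–24 and 0–24 h. SBP shifts were counted per 15 min against thresholds of 10/15 mmHg change and 150/160 mmHg absolute.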

[7] = system: men with erectile dysfunction; settings: single sc doses of 4–6 mg; cited from earlier work
[8] = initial in-clinic dose, linear regression, all dose levels

## CCCC[C@H](NC(C)=O)C(=O)N[C@H]1CC(=O)NCCCC[C@@H](C(=O)O)NC(=O)[C@H](Cc2c[nH]c3ccccc23)NC(=O)[C@H](CCCN=C(N)N)NC(=O)[C@@H](Cc2ccccc2)NC(=O)[C@H](Cc2cnc[nH]2)NC1=O [bremelanotide]
[1]
  Most common adverse events: nausea, flushing, and headache
[2]
  Tmax: 0.5 to 1 h
  mean half-life: 1.9 to 2.7 h
[3]; after a 0.75-mg dose, of 100
  Participants withdrawn after randomization (BP-related): 4%
[3]; after a 1.25-mg dose, of 99
  Participants withdrawn after randomization (BP-related): 9%
[3]; after a 1.75-mg dose, of 98
  Participants withdrawn after randomization (BP-related): 7%
[4]
  Variability in bioavailability: wide variability in bioavailability
[5]; 0.75, 1.25, 1.75 mg sc, both in-clinic doses
  Dose proportionality of pharmacokinetics: dose proportionality; also recorded: dose-proportional increases in concentrations
[5]; human, in vivo, sc, 0.75 mg
  Cmax: 37.5 ng/mL
[5]; second in-clinic dose 0.75 mg sc, n 89
  Cmax, mean: 37.3 ng/mL
[5]; second in-clinic dose 1.25 mg sc, n 84
  Cmax, mean: 60.1 ng/mL
[5]; second in-clinic dose 1.75 mg sc, n 88
  Cmax, mean: 77.7 ng/mL
[6]; after bremelanotide dosing
  Proportion of SBP shift events lasting 15 min or less: 88%
[6]; all bremelanotide doses
  Number of clinically important shifts in SBP (>10 or >15 mmHg) lasting more than 30 min: three
[6]; any bremelanotide group
  Patients with SBP increase at least 15 mmHg for more than 30 min: No patient
  Patients with SBP more than 180 mmHg for more than 15 min: No patient; also recorded: no sustained elevations
[6]; [8]
  Relationship between maximal change in HR and Cmax: no relationship observed
  Relationship between maximal change in SBP and Cmax: no relationship observed
[6]; sc doses, typically
  Duration of peak increases in ambulatory BP: less than 15 min
[6]; 1.25 mg sc, P 0.076
  Increase in ambulatory SBP relative to placebo (abstract): 3.0 mmHg
[6]; 1.75 mg sc, P 0.027
  Increase in ambulatory SBP relative to placebo (abstract): 3.2 mmHg
[6]; subcutaneous doses, up to 8 h following administration
  Mean HR reductions: 4.6–6.6 bpm
[7]
  Transient increases in clinic SBP: 4–5 mmHg
